The source made the active and inactive calls.
Legend:
[1] = tested on: L6; assay: Effect on [3H]2-deoxy-D-glucose uptake in rat L6 cells at 250 uM relative to control; type: functional
How it was run: (§1)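 L6 myotubes were held in αMEM with 2% FCS and 23.0 mM D-glucose for 24 h. They were then treated with increasing concentrations in medium with 10% FCS and 23.0 mM D-glucose for 7 or 18 h; vehicle controls ran 18 h. After washing, uptake was measured with 0.1 mM dGlc plus 1.3 µCi/mL [3H]dGlc in PBS pH 7.4 for 5 min at room temperature. Ice-cold PBS stop, SDS lysis, scintillation counting; basal rate set to 100%.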

[2] = Cytotoxicity against rat L6 cells by MTT assay; type: cell-based
How it was run: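 MTT assay on L6 myotubes after the treatment incubations: MTT at 2 mg/mL in αMEM for 30 min at 37 °C, formazan dissolved in DMSO, absorbance read at 570 nm.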

[3] = tested on: L6; assay: Effect on [3H]2-deoxy-D-glucose uptake in rat L6 cells at 400 uM relative to control; type: functional; how it was run: as §1
[4] = tested on: L6; assay: Effect on [3H]2-deoxy-D-glucose uptake in rat L6 cells at 1 mM relative to control; type: functional; how it was run: as §1
[5] = tested on: L6; assay: Increase in GLUT1myc abundance in rat L6 cell membrane at 150 uM after 7 hrs; type: functional, cell-based
How it was run: (§2)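 Myc-tagged GLUT1 or GLUT4 L6 myotubes were preconditioned at 5.5 or 23.0 mM glucose for 24 h, then treated in 10% FCS medium for 7 h (18 h for the 5 µM agent). Insulin was 200 nM for 30 min. Intact cells were labeled with rabbit anti-myc (1:200), fixed in 3% formaldehyde, and given HRP anti-rabbit IgG (1:2000). OPD colour was read at 492 nm.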

[6] = tested on: L6; assay: Increase in GLUT1myc abundance in rat L6 cell membrane at 5 µM after 18 hrs; type: functional, cell-based; how it was run: as §2
[7] = Effect on [3H]2-deoxy-D-glucose uptake in human skeletal muscle cells at 5 uM relative to control; type: functional
[8] = tested on: L6; assay: Effect on [3H]2-deoxy-D-glucose uptake in rat L6 cells at 5 uM relative to control; type: functional, cell-based; conditions: TDE = time-dependent effect; how it was run: as §1
[9] = tested on: Serum; assay: Free concentration in fetal calf serum at 5 uM; conditions: cattle
[10] = tested on: L6; assay: Inhibition of [3H]2-deoxy-D-glucose uptake in rat L6 cells at 5 uM in presence of 100 nM wortmannin; type: functional, cell-based
How it was run: (§3)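 L6 myotubes at 23 mM D-glucose received 100 nM wortmannin 30 min before the agents. Treatment ran in 10% FCS medium for 7 h (18 h for the 5 µM agent). A 5-min [3H]dGlc uptake (0.1 mM dGlc, 1.3 µCi/mL) in PBS at room temperature followed, with the vehicle basal rate set to 100%.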

[11] = tested on: L6; assay: Activation of 5-AMP-induced AMPKalpha in rat L6 cells assessed as reduction in hexose transport at 5 uM relative to control in presence of compound C; set-up: scale not given: the % may be the effect or the level left
[12] = tested on: L6; assay: Effect on [3H]2-deoxy-D-glucose uptake in rat L6 cells at 200 uM relative to control; type: functional; how it was run: as §1
[13] = tested on: L6; assay: Increase in GLUT1myc abundance in rat L6 cell membrane at 5 uM after 18 hrs
[14] = tested on: L6; assay: Effect on [3H]2-deoxy-D-glucose uptake in rat L6 cells at 150 uM relative to control; type: functional, cell-based; conditions: TDE = time-dependent effect; how it was run: as §1
[15] = tested on: L6; assay: Effect on [3H]2-deoxy-D-glucose uptake in rat L6 cells at 50 uM relative to control; type: functional, cell-based; conditions: TDE = time-dependent effect; how it was run: as §1
[16] = tested on: L6; assay: Increase in GLUT4myc abundance in rat L6 cell membrane at 5 µM after 18 hrs; type: functional, cell-based; how it was run: as §2
[17] = tested on: L6; assay: Increase in GLUT1myc abundance in rat L6 cell membrane at 50 uM after 7 hrs; type: functional, cell-based; how it was run: as §2
[18] = species: Homo sapiens; assay: Activation of 5-AMP-induced AMPKalpha in human skeletal muscle cells assessed as […] phosphorylation at 5 uM relative to control
How it was run: (§4)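 Primary human skeletal myoblasts from the rectus abdominis of a donor were differentiated into myotubes and treated in medium with 10% (v/v) FCS, 23.0 mM D-glucose and agent, with vehicle controls. Whole-cell lysates were Western blotted for total AMPKα and […]-AMPKα, with ECL detection and densitometry.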

[19] = tested on: L6; assay: Activation of 5-AMP-induced AMPKalpha in rat L6 cells assessed as […] phosphorylation at 5 uM relative to control; type: cell-based
How it was run: (§5)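 L6 myotubes preconditioned 24 h in αMEM with 2% FCS and 23.0 mM D-glucose, then given fresh medium with 10% (v/v) FCS, 23.0 mM D-glucose and test agent; controls received vehicle. Whole-cell lysates (Tris pH 7.5 with phosphatase and protease inhibitors) were blotted for AMPKα and […]-AMPKα, detected by ECL, and bands quantified by densitometry.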

[20] = tested on: L6; assay: Effect on [3H]2-deoxy-D-glucose uptake in rat L6 cells at 500 uM relative to control; type: functional; how it was run: as §1
[21] = tested on: L6; assay: Increase in GLUT1myc abundance in rat L6 cell membrane at 20 mM after 7 hrs; type: functional, cell-based; conditions: 150 uM, in the assay text read “at 150 uM” for “at 20 mM”; how it was run: as §2
[22] = tested on: Serum; assay: Protein binding in fetal calf serum at 5 uM; type: ADME, cell-free, Bos taurus; conditions: cattle
How it was run: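 αMEM with 10% FCS was spiked at 4.6–23.0 µM and held 60 min at 37 °C for total concentration. Samples were ultrafiltered through a 10 kDa cutoff (4400g, 60 min), and the filtrate was hexane-extracted and analysed by LC-MS (SIR m/z 432) for free concentration.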

[23] = tested on: L6; assay: Increase in GLUT4myc abundance in rat L6 cell membrane at 150 uM after 7 hrs; type: functional, cell-based; how it was run: as §2
[24] = tested on: L6; assay: Activation of 5-AMP-induced AMPKalpha in rat L6 cells assessed as […] phosphorylation at 150 uM relative to control; type: cell-based; how it was run: as §5
[25] = tested on: L6; assay: Inhibition of [3H]2-deoxy-D-glucose uptake in rat L6 cells at 150 uM in presence of 100 nM wortmannin; type: functional, cell-based; how it was run: as §3
[26] = Effect on [3H]2-deoxy-D-glucose uptake in human skeletal muscle cells at 150 uM relative to control; type: functional
[27] = tested on: L6; assay: Activation of 5-AMP-induced AMPKalpha in rat L6 cells assessed as […] phosphorylation at 150 uM relative to control in presence of compound C; type: cell-based
[28] = species: Homo sapiens; assay: Activation of 5-AMP-induced AMPKalpha in human skeletal muscle cells assessed as […] phosphorylation at 150 uM relative to control; how it was run: as §4

Q: What does the source list for `CCO[C@H]1[C@@H](CO)O[C@@H](c2ccccc2)O[C@H]1C(SCC)SCC`?
A: fold change (FC) [1]: 1.01; MCC [2]: 0.6 mM

Q: What does the source list for `O[C@@H]1[C@@H](O)[C@H](ON2CCCCC2)OC[C@H]1O`?
A: fold change (FC) [3]: 0.94; MCC [2]: 1 mM

Q: With `O[C@@H]1[C@@H](O)[C@@H](OC2=CC=CCO2)OC[C@H]1O` as the compound, how does the MCC [2] read?
A: 5 mM

Q: What about the “fold change (FC)” value [4] of the same compound?
A: 0.99

Q: Which Activity [5] does the source give for `CCSC(SCC)[C@@H]1O[C@H](c2ccccc2)O[C@@H]2CO[C@H](c3ccccc3)O[C@@H]21` here?
A: inactive

Q: And the Activity [6]?
A: inactive

Q: And the “fold change (FC)” value [7]?
A: 1.59

Q: What about the Activity [8] of the same compound?
A: tde

Q: And the free concentration [9]?
A: 100 nM

Q: What about the Activity [10] of the same compound?
A: Active

Q: What about the Activity [11] of the same compound?
A: 48.8%

Q: And the “fold change (FC)” value [12]?
A: 1.06

Q: What about the Activity [13] of the same compound?
A: inactive

Q: What about the Activity [14] of the same compound?
A: tde

Q: What about the MCC [2] of the same compound?
A: 50 mM

Q: What about the Activity [15] of the same compound?
A: tde

Q: And the Activity [16]?
A: Active

Q: What about the Activity [17] of the same compound?
A: inactive

Q: And the Activity [18]?
A: Active

Q: And the fold change (FC) [19]?
A: 4.89

Q: What does the source list for `CCS[C@@H]1OC[C@@H](O)[C@H](O)[C@H]1O`?
A: fold change (FC) [20]: 0.93; MCC [2]: 1 mM

Q: With `CCSC(SCC)[C@@H]1O[C@H](c2ccccc2)O[C@H](CO)[C@@H]1O` as the compound, how does the Activity [21] read?
A: inactive

Q: What about the Activity [22] of the same compound?
A: 98%

Q: And the Activity [23]?
A: Active

Q: And the Activity [5]?
A: inactive

Q: And the Activity [6]?
A: inactive

Q: And the fold change (FC) [24]?
A: 5.25

Q: What about the Activity [8] of the same compound?
A: tde

Q: What about the Activity [25] of the same compound?
A: Active

Q: What about the “fold change (FC)” value [26] of the same compound?
A: 1.49

Q: What about the Activity [14] of the same compound?
A: tde

Q: What about the Activity [27] of the same compound?
A: 60%

Q: And the Activity [15]?
A: tde

Q: What about the Activity [17] of the same compound?
A: inactive

Q: And the Activity [28]?
A: Active

Source: ChEMBL document CHEMBL1151715, “Novel D-xylose derivatives stimulate muscle glucose uptake by activating AMP-activated protein kinase alpha” (J Med Chem, 2008)
